Compound activity (PubChem)
The list is not random: actives were taken first. Their share in the collection is about 2.1%.
Runt-CBFb FRET: inhibitors of RUNX1 Runt–CBFb binding, primary screen, biochemical, FRET, Cerulean-Runt, Venus-CBFb, uHTS | Cerulean-Runt/Venus-CBFb FRET ratio 530/480, 1 h | inhibition, % at 20 µM | 0.46% of 220,000 active;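 active = inhibition over about 50% at 20 µM in the single-dose screen, limit read from the data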;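 also: 0% = DMSO wells and 100% = excess unlabeled CBFb competitor control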
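Doses: 20 µM compound in 1% DMSO | Material: Cerulean-labeled Runt domain protein | Amount: Each fluorescent fusion protein 100 nM | Schedule: Two 1 h room-temperature incubations shielded from light | Measured by: FRET fluorescence | Evaluation: Loss of energy transfer signal | Controls: Unlabeled CBFb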
Hck-Nef inh: inhibitors of Nef-activated human Hck kinase, primary screen, biochemical, Z-Lyte FRET, 384-well, Hck-YEEI; Tyrosine-protein kinase HCK (Homo sapiens), P08631; Recombinant Hck-YEEI plus Nef, Z-Lyte FRET kinase assay; inhibition, % at 20 µM; 0.68% of 220,000 active; AID 463187, 2010;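 active = Hck-Nef kinase inhibition above about 50%, limit read from the data; inactive = inhibition below that limit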;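 also: 0% = DMSO with Hck plus Nef and 100% = Hck alone without Nef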
TbHK1 inh: Trypanosoma brucei hexokinase 1 inhibitors, primary screen, biochemical, G6PDH-coupled NADH absorbance, MLSCN library; hexokinase 1 [Trypanosoma brucei]; recombinant TbHK1, G6PDH-coupled NADH A340; inhibition, % at 10 µM; 0.11% of 220,000 active;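 active = inhibition of 50% or more in the single-dose primary screen; inactive = inhibition below 50%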
p97 ATPase inh: inhibitors of human p97 ATPase, primary screen, biochemical; Transitional endoplasmic reticulum ATPase (Homo sapiens), P55072; recombinant p97 ATPase, Kinase-Glo ATP luminescence, 3 h; inhibition, % at 8 µM; 0.42% of 220,000 active; in the data active = inhibition above about 15%;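 also: 0% = DMSO vehicle and 100% = wells lacking enzyme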
Target sequence (P55072 whole entry, looked up): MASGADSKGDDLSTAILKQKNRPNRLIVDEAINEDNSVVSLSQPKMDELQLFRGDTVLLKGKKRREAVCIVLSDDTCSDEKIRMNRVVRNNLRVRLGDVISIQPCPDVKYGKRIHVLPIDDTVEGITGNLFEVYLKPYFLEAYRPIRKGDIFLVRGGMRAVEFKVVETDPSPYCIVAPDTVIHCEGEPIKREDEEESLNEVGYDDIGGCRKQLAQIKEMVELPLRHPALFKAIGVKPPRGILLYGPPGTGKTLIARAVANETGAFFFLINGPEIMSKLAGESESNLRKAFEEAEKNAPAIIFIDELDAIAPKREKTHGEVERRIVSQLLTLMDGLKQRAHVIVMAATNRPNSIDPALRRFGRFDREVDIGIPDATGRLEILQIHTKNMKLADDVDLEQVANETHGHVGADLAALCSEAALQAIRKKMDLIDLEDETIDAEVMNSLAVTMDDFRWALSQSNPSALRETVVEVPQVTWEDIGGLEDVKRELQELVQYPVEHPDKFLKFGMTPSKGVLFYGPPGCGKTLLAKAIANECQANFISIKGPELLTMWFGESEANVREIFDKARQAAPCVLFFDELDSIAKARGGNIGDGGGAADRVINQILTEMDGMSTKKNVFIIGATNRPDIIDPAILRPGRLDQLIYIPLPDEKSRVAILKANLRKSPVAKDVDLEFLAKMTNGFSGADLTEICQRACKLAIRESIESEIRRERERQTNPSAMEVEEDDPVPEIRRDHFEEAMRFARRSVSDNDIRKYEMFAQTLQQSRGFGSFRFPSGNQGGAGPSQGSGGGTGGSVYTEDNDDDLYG
Runt-SMMHC FRET: inhibitors of RUNX1 Runt–CBFb-SMMHC binding, primary screen, biochemical, FRET, Cerulean-Runt, Venus-CBFb-SMMHC, uHTS | Runt-related transcription factor 1 (Homo sapiens) + Core-binding factor subunit beta … | Cerulean-Runt/Venus-CBFb-SMMHC FRET ratio 530/480, 1 h | inhibition, % at 20 µM | 0.74% of 220,000 active | AID 1434, 2008;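 active = mean inhibition across duplicate retests at 20 µM reaching about 50%, limit read from the data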;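 also: 0% = DMSO wells and 100% = wells with excess untagged CBFb-SMMHC; inhibitors lower the FRET ratio by blocking Runt binding to CBFb-SMMHC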
RanGTP-Impb inh: inhibitors of RanGTP-importin-beta interaction, primary screen, biochemical, FRET, CFP-Ran, YFP-importin-beta, homogeneous; 1.1% of 300,000 active; inhibition, % (no concentration beside the values); AID 2216, 2009; cell-free CFP-Ran/YFP-importin-beta FRET ratio;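 active = more than half of the replicate wells show a fall in the fluorescence ratio signal beyond about 16%, limit read from the data, passing the limit was not always enough; inconclusive = exactly half of the replicate wells pass the set limit; inactive = fewer than half of replicates pass the limit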;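 also: 0% = DMSO wells and 100% = Ran loaded with GDP instead of GTP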
Active calls of the source: *; ? = inconclusive; / = no result shown.

SMILES	Runt-CBFb FRET	Hck-Nef inh	TbHK1 inh	p97 ATPase inh	Runt-SMMHC FRET	RanGTP-Impb inh
NS(=O)(=O)c1ccc(NC(=O)C2C3C=CC(C3)C2C(=O)O)cc1 (stereo unspecified)	0	22	-3	1	2	3
CCN(C(=O)Cn1cnc2cc([N+](=O)[O-])ccc2c1=O)C1CCS(=O)(=O)C1 (stereo unspecified)	0	21	-12	5	-15	14*
COC(=O)C1=CN(CC2CCCO2)C=C(C(=O)OC)C1c1cc(OC)c(OC)c(OC)c1 (stereo unspecified)	37	45	-11	-1	93*	3
CN1CC2(Cc3c1ccc1ccccc31)C(=O)OC(C)(C)OC2=O	29	19	6	6	113*	-1
CCCCn1c(N)c(N(CC)C(=O)CCc2ccccc2)c(=O)[nH]c1=O	0	5	12	3	5	2
O=C(NC1CSC/C1=N\O)c1ccccc1 (stereo unspecified)	-1	1	2	6	0	-1
COc1ccc2[nH]c(C(=O)N/N=C/c3ccc(O)cc3O)cc2c1	/	/	/	/	/	9
CCN(CC)c1nc2ccccc2nc1C(C#N)C(=O)NCCc1ccccc1 (stereo unspecified)	34	2	-9	-3	59*	52*
Cc1cc(CN2CCCC(CO)(Cc3cccc(Cl)c3)C2)n[nH]1 (stereo unspecified)	0	2	-9	3	0	0
N=c1c(C(=O)NCC2CCCO2)cc2c(=O)n3ccccc3nc2n1Cc1ccc(F)cc1 (stereo unspecified)	/	/	/	/	/	179*
CC[C@H](C)[C@@H](NC(=O)O[C@@H]1C(=O)c2cc(Br)ccc2O[C@H]1c1ccc2c(c1)OCO2)C(=O)OC	-1	-3	-4	4	2	/
O=c1c2ccccc2c(C=Nc2ccccc2O)c(O)n1-c1nccs1	-13	8	-10	5	-18	41*
CCOc1cc(C2C3=C(CCCC3=O)Nc3ccc4ncccc4c32)ccc1O (stereo unspecified)	0	18	-8	6	-3	22*
CCOC(=O)/C(C#N)=C(C)/C=C1\Sc2ccccc2N1CC	-37	3	-3	-1	-40	19*
CCn1nc(NS(=O)(=O)c2ccccc2[N+](=O)[O-])c2cc3cccc(C)c3nc21	/	/	/	/	/	-3
Cn1c(=O)[nH]c(=O)c2c1nc(N1CCCCC1)n2CC(O)COc1ccccc1 (stereo unspecified)	/	/	/	/	/	1
CCCCCn1c(=NC(=O)c2cccnc2)c(C#N)cc2c(=O)n3cccc(C)c3nc21	/	/	/	/	/	144*
CCC(C)(C)n1nnnc1C(c1ccc(C)cc1)N1CCN(C(=O)c2ccco2)CC1 (stereo unspecified)	-4	-9	-7	0	2	4
CC1CCCN(c2nc3ccccc3nc2C(C#N)C(=O)OC2CCCCC2)C1 (stereo unspecified)	-1	0	11	5	-45	/
CCn1c(SCC(=O)NC2=NCCS2)nnc1C(C)NC(=O)c1ccc(Cl)cc1 (stereo unspecified)	/	/	/	/	/	-5
Cc1nnc(SCC(=O)c2ccc(Br)cc2)s1	1	24	0	7	1	4
CCCCCn1c(=NC(C)=O)c(C#N)cc2c(=O)n3ccccc3nc21	16	34	1	-2	42	108*
N#CC1(C#N)C(c2ccccc2)OC23CCCCC2C1(C#N)C(=N)O3 (stereo unspecified)	33	6	-4	3	61	42*
O=C(O)CC(CCc1ccccc1)OC1OC(CO)C(O)C(O)C1O (stereo unspecified)	10	49	73*	/	-3	/
CC(C)N1CCc2c(sc(NC(=O)c3ccc(S(=O)(=O)N4CCc5ccccc54)cc3)c2C(N)=O)C1	-14	-56	-22	7	26	90*
SMILES	Runt-CBFb FRET	Hck-Nef inh	TbHK1 inh	p97 ATPase inh	Runt-SMMHC FRET	RanGTP-Impb inh
O=C(CC1SC(=NCC2CCCO2)NC1=O)Nc1cccc2ccccc12 (stereo unspecified)	81*	3	33	2	0	-2
COc1ccc(N2CSC3=C(C#N)C(c4cc(OC)c(OC)cc4OC)CC(=O)N3C2)c(OC)c1 (stereo unspecified)	29	-1	-18	-2	38	0
Cn1c(COc2ccccc2)nnc1SCC(=O)Nc1ccc(N2CCOCC2)cc1	/	/	/	/	/	-4
CCCn1nc(NC(=O)C2CCCO2)c2cc3cc(C)ccc3nc21 (stereo unspecified)	43	40	-8	-3	59*	56*
CC(=O)Nc1ccc(S(=O)(=O)N2CCN=C2SCc2ccccc2C)cc1	/	/	/	/	/	0
NC(=O)C1CCCN(C(=O)NC2CCCCC2)C1 (stereo unspecified)	2	1	1	2	-3	0
Cc1cc(C)c2cc(C#N)c(N3CCCN(C(=S)NCCCN(C)C)CC3)nc2c1	/	/	/	/	/	35*
Cc1cccn2c(=O)c3cc(C(=O)NC4CCCCC4)c(=N)n(Cc4ccc(F)cc4)c3nc12	/	/	/	/	/	-2
CCN1CCN(S(=O)(=O)c2ccc(C(=O)Nc3sc4c(c3C(N)=O)CCN(CC)C4)cc2)CC1	/	/	/	/	/	58*
COC(=O)c1cc(NC(=O)c2cccs2)ccc1N1CCOCC1	/	16	-16	7	/	1
CCn1cnc2cc(NCc3ccc(C)cc3)ccc21	12	2	1	-7	18	4
Cc1ccc(Cl)c(OC(=O)C2CSC3(C)CCC(=O)N23)c1 (stereo unspecified)	/	/	/	/	/	1
COc1ccc(CCNC(=O)C2CCCN(S(=O)(=O)N3CC(C)CC(C)C3)C2)cc1OC (stereo unspecified)	/	/	/	/	/	1
CCCNC(=O)c1c(N)n(-c2cc(OC)cc(OC)c2)c2nc3ccccc3nc12	33	23	-1	2	109*	58*
CC1CCCN(Cc2c(O)ccc3c4c(c(=O)oc23)CCCC4)C1 (stereo unspecified)	45	64*	-33	1	79*	10
Cc1ccc2cc(C#N)c(N3CCCN(C(=O)c4cnccn4)CC3)nc2c1	/	/	/	/	/	6
C=CCN(CC=C)C(=O)COC(=O)c1ccc(Sc2ncn[nH]2)c([N+](=O)[O-])c1	-1	21	0	4	0	2
CCCCn1c(N)c(N(CCOC)C(=O)CN2C(=O)c3ccccc3C2=O)c(=O)[nH]c1=O	/	/	/	/	/	6
CN(C)C(=O)COc1ccc2ccc(=O)oc2c1	0	2	-15	3	0	-2
CC(C)Cc1nnc(NC(=O)Cc2cccs2)s1	2	36	9	-1	-5	26*
COc1c2ccoc2c(OC[C@@H](O)C(C)(C)OC)c2oc(=O)ccc12	30	3	-3	1	84*	8
